Reference: ChEMBL document CHEMBL4118021, “Studies of TAK1-centered polypharmacology with novel covalent TAK1 inhibitors” (Bioorg Med Chem, 2017)
The source made the active and inactive calls. No cut-off for these calls is given here.

How the values were obtained:
[1] = biological target: Tyrosine-protein kinase Fer (Homo sapiens) (UniProt P16591); test: Inhibition of FER in human SKCO1 cells at 1 uM after 4 hrs using biotin labeled TSVAVKTCKEDLPQELK probe by mass-spectrometric analysis relative to control; assay type: cell-based
[2] = biological target: Serine/threonine-protein kinase MARK1 (Homo sapiens) (UniProt Q9P0L2); test: Inhibition of MARK1 in human SKCO1 cells at 1 uM after 4 hrs using biotin labeled EVAVKIIDK probe by mass-spectrometric analysis relative to control; assay type: cell-based
Chain of Serine/threonine-protein kinase MARK1 (Homo sapiens) (Q9P0L2 whole entry, looked up): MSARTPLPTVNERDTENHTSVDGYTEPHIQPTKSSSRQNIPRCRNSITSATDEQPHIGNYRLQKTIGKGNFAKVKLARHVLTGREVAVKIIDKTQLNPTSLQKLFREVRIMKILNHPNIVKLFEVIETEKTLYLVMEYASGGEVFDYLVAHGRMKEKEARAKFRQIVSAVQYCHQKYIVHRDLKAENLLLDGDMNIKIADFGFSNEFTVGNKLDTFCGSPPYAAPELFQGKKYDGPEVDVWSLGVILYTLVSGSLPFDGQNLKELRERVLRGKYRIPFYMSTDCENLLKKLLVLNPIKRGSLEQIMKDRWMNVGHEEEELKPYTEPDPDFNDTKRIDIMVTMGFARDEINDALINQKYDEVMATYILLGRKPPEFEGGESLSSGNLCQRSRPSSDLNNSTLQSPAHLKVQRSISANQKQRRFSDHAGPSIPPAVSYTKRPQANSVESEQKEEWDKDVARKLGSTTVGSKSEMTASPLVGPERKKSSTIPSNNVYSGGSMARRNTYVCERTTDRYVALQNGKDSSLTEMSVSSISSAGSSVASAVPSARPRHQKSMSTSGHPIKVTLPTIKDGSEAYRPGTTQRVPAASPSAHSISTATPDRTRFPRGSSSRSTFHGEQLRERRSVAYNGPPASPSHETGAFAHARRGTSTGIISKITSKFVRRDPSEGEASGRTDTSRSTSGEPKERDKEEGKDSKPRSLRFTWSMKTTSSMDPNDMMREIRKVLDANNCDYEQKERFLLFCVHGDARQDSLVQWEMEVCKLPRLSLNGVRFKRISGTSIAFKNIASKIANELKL

[3] = biological target: 14-3-3 protein theta (Homo sapiens) (UniProt P27348); test: Binding affinity to YWHAQ in human NCI-H23 cells at 1 uM by mass spectrometry based pull down assay; assay type: cell-based
Chain of 14-3-3 protein theta (Homo sapiens) (P27348 whole entry): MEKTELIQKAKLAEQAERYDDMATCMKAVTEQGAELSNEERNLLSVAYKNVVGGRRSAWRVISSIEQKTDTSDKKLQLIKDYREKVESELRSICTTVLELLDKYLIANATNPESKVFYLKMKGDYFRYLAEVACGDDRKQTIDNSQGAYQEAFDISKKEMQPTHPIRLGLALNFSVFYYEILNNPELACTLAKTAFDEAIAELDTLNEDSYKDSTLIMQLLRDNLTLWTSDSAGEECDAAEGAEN

[4] = biological target: Far upstream element-binding protein 1 (Homo sapiens) (UniProt Q96AE4); test: Binding affinity to FUBP1 in human NCI-H23 cells at 1 uM by mass spectrometry based pull down assay; assay type: cell-based
Chain of Far upstream element-binding protein 1 (Homo sapiens) (Q96AE4 whole entry): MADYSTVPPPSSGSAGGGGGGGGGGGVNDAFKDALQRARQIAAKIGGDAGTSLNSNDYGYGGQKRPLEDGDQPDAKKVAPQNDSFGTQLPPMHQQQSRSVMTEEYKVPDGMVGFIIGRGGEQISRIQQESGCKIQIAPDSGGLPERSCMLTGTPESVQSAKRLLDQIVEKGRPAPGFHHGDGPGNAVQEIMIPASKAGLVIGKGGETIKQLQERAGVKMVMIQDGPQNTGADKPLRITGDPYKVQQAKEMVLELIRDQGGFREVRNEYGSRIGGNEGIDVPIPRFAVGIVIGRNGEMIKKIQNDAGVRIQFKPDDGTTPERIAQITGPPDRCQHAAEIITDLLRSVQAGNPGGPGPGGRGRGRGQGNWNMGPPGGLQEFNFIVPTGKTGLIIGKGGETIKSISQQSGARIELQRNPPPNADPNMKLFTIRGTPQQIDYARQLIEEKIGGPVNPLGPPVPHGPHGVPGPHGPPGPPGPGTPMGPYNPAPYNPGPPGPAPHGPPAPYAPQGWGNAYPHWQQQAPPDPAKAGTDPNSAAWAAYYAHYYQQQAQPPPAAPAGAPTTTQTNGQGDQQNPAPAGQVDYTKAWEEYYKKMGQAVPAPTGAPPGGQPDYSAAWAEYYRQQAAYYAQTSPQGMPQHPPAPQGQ

[5] = biological target: ADP-ribosylation factor-like protein 8B (Homo sapiens) (UniProt Q9NVJ2); test: Binding affinity to ARL8B in human NCI-H23 cells at 1 uM by mass spectrometry based pull down assay; assay type: cell-based
Chain of ADP-ribosylation factor-like protein 8B (Homo sapiens) (Q9NVJ2 whole entry): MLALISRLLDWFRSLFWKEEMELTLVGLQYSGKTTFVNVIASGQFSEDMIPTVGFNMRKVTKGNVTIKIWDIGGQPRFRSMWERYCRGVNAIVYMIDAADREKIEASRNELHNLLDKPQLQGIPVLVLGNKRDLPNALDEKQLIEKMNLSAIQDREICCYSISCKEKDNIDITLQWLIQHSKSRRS

[6] = biological target: Spermidine synthase (Homo sapiens) (UniProt P19623); test: Binding affinity to SRM in human NCI-H23 cells at 1 uM by mass spectrometry based pull down assay; assay type: cell-based
Chain of Spermidine synthase (Homo sapiens) (P19623 whole entry): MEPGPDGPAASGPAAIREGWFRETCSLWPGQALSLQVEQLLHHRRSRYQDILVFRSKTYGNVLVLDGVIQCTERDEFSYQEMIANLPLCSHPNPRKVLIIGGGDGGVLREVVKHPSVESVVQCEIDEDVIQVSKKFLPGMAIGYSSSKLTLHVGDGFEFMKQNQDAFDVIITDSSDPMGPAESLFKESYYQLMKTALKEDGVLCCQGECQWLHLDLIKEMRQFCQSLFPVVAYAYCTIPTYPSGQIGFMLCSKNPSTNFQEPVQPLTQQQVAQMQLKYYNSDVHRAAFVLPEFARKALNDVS

[7] = biological target: Thymidylate synthase (Homo sapiens) (UniProt P04818); test: Binding affinity to TYMS in human NCI-H23 cells at 1 uM by mass spectrometry based pull down assay; assay type: cell-based
Chain of Thymidylate synthase (Homo sapiens) (P04818 2-313 limits assumed): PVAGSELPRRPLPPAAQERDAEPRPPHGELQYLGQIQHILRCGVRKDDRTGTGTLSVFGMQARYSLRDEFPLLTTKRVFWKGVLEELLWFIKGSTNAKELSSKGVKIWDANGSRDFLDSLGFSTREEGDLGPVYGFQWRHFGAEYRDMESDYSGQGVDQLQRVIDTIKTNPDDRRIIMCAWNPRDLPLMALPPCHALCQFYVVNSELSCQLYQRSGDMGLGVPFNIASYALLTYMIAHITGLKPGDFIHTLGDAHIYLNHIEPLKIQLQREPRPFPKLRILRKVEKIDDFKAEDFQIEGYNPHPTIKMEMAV

[8] = biological target: Dual specificity mitogen-activated protein kinase kinase 2 (Homo sapiens) (UniProt P36507); test: Binding affinity to MAP2K2 in human NCI-H23 cells at 1 uM by mass spectrometry based pull down assay; assay type: cell-based
Chain of Dual specificity mitogen-activated protein kinase kinase 2 (Homo sapiens) (P36507 whole entry): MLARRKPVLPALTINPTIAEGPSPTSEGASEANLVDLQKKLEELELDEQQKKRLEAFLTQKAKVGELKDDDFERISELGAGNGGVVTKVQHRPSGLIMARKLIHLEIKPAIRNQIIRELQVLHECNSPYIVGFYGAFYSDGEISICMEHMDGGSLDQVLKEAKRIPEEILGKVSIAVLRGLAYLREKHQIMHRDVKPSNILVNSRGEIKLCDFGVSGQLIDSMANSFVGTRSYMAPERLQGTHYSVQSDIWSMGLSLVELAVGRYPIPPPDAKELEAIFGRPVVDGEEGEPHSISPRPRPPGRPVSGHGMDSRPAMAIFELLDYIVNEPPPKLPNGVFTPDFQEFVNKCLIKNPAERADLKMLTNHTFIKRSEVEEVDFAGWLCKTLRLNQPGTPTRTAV

[9] = biological target: Small ribosomal subunit protein eS6 (Homo sapiens) (UniProt P62753); test: Binding affinity to RPS6 in human NCI-H358 cells at 1 uM by mass spectrometry based pull down assay; assay type: cell-based
[10] = biological target: 80S Ribosome (Homo sapiens) (UniProt P08865+P42677+P62753+P15880+P23396+P61247+P62701+P22090+P46782+P62081+P62241+P46781+P46783+P62280+P25398+P62277+P62263+P62841+P62244+P62249+P08708+P62269+P39019+P60866+P63220+P62266+P62847+P62851+P62854+P62979+P62857+P62273+P62861+P39023+P36578+P46777+Q02878+P18124+P62424+P62917+P32969+P27635+P62906+P62913+P30050+P26373+P40429+P50914+P61313+P18621+Q07020+Q02543+P84098+P46778+P35268+P62829+P62750+P83731+P61254+P61353+P46776+P46779+P47914+P62888+P62899+P62910+P49207+P42766+P18077+Q9Y3U8+P83881+P61927+P61513+P63173+P62891+P62945+P05388+P05386); test: Binding affinity to RPL27 in human NCI-H358 cells at 1 uM by mass spectrometry based pull down assay; assay type: cell-based
[11] = biological target: Interleukin-1 receptor-associated kinase 1 (Homo sapiens) (UniProt P51617); test: Binding affinity to IRAK1 in human NCI-H358 cells at 1 uM by mass spectrometry based pull down assay; assay type: cell-based
[12] = biological target: Carbonyl reductase [NADPH] 1 (Homo sapiens) (UniProt P16152); test: Binding affinity to CBR1 in human NCI-H358 cells at 1 uM by mass spectrometry based pull down assay; assay type: cell-based
Chain of Carbonyl reductase [NADPH] 1 (Homo sapiens) (P16152 whole entry): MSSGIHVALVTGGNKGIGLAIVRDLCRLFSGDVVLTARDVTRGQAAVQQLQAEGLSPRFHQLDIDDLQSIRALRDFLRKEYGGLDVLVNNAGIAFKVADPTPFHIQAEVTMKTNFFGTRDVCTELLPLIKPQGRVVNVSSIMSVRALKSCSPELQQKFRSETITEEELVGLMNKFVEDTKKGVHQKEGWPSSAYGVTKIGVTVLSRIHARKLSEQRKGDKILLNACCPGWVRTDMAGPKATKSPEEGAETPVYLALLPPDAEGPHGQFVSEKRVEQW

[13] = biological target: Glutamine--fructose-6-phosphate aminotransferase [isomerizing] 1 (Homo sapiens) (UniProt Q06210); test: Binding affinity to GFPT1 in human NCI-H358 cells at 1 uM by mass spectrometry based pull down assay; assay type: cell-based
Chain of Glutamine--fructose-6-phosphate aminotransferase [isomerizing] 1 (Homo sapiens) (Q06210 whole entry): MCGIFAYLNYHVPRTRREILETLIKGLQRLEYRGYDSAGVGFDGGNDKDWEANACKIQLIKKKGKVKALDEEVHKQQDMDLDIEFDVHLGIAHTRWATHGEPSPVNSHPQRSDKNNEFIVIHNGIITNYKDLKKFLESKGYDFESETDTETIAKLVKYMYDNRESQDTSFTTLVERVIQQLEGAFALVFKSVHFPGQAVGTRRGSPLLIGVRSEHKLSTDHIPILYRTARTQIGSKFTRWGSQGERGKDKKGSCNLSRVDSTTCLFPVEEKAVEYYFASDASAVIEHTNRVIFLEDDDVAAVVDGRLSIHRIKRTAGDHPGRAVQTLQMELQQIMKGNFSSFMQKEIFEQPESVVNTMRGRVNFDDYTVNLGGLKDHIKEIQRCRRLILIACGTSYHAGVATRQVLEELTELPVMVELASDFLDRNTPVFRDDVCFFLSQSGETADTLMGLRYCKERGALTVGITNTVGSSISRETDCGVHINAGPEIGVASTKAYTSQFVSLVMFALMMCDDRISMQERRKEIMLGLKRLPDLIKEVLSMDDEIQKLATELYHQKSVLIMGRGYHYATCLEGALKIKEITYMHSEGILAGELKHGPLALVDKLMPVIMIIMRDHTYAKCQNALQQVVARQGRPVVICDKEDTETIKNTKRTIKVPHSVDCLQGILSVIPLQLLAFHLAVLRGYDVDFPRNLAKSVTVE

[14] = biological target: Phosphatidylinositol 3-kinase catalytic subunit type 3 (Homo sapiens) (UniProt Q8NEB9); test: Binding affinity to PIK3C3 in human NCI-H358 cells at 1 uM by mass spectrometry based pull down assay; assay type: cell-based
Chain of Phosphatidylinositol 3-kinase catalytic subunit type 3 (Homo sapiens) (Q8NEB9 whole entry): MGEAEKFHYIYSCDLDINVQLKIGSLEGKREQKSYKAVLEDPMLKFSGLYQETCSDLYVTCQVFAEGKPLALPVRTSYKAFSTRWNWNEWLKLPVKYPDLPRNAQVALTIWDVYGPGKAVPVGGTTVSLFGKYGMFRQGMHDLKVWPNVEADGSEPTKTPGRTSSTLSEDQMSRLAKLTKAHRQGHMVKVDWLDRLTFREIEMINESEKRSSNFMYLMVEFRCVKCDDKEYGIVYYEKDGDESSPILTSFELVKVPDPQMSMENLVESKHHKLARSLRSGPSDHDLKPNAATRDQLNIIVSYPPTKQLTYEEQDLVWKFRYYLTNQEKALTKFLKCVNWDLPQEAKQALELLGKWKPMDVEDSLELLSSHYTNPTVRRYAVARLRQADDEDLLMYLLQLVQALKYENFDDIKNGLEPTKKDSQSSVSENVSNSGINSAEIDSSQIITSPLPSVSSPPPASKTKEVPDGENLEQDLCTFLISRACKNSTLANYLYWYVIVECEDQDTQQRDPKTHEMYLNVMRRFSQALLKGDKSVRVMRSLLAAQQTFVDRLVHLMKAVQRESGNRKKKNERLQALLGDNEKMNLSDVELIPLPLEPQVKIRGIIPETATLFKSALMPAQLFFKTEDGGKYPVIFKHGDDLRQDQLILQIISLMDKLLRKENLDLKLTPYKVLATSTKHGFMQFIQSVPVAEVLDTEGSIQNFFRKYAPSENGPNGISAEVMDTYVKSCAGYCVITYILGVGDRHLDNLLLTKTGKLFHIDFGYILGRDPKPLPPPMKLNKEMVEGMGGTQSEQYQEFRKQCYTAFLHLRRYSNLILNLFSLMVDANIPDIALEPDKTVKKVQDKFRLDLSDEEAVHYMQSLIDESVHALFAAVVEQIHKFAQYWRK

[15] = biological target: T1, Dual specificity mitogen-activated protein kinase kinase 3 (Homo sapiens) (UniProt P46734); test: Binding affinity to MAP2K3 in human NCI-H358 cells at 1 uM by mass spectrometry based pull down assay; assay type: cell-based
T1 sequence (whole entry): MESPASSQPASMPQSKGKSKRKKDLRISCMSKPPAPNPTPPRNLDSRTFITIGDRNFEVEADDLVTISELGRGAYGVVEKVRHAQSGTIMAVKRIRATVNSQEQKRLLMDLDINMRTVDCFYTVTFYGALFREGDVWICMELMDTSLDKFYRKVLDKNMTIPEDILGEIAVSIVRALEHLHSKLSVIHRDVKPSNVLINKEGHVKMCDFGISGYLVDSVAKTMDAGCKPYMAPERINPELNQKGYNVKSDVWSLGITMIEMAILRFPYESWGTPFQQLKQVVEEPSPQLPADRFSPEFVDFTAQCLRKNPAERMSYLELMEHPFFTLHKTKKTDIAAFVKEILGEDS

[16] = biological target: T2, Mitogen-activated protein kinase kinase kinase 7 (Homo sapiens) (UniProt O43318); test: Inhibition of TAK1 in RA patient-derived synovial fibroblasts assessed as inhibition of poly(I:C)-induced cytokine secretion at 3 uM preincubated for 3 hrs followed by poly(I:C) stimulation measured after 18 hrs by sandwich immunoassay
T2 sequence (whole entry): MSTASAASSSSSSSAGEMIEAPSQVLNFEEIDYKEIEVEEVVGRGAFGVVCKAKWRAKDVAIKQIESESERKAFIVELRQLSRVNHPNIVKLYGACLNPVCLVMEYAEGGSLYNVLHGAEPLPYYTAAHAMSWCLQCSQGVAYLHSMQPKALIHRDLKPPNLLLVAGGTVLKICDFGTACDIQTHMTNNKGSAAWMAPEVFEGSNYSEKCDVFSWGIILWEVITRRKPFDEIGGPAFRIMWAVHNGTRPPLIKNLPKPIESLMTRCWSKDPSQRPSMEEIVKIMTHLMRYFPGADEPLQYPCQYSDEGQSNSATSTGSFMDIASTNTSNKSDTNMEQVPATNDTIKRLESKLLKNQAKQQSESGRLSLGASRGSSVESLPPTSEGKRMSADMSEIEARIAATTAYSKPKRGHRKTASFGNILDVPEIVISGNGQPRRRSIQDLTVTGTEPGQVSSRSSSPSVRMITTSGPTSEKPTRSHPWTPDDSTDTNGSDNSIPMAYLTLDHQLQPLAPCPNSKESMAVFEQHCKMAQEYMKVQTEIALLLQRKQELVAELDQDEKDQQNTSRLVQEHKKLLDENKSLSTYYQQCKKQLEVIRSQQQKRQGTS
How it was run: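 Primary RA synovial fibroblasts (donor RA2159) seeded 1000 cells/well and grown ~24 h at 37 °C, 5% CO2. Starved overnight in basal medium, then ~4 h in basal medium with 0.1% BSA. Two adjacent wells pooled per replicate, in biological duplicate. Supernatants diluted 1:3 and run on Luminex 27-plex/21-plex sandwich immunoassays for 48 analytes, with spiked-ligand and mock-supernatant background controls.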

Q: With `C=CC(=O)Nc1ccccc1Nc1nc(Nc2ccc(N3CCN(C)CC3)cc2)ncc1Cl` as the compound, how does the inhibition [1] read?
A: -0.2%

Q: What about the inhibition [2] of the same compound?
A: -5.7%

Q: For `C=CC(=O)Nc1ccccc1Nc1nc(Nc2ccc(N3CCN(CCOCCOCCOCCNC(=O)CCCC[C@@H]4SC[C@@H]5NC(=O)N[C@@H]54)CC3)cc2)ncc1Cl`, which Activity [3] is on record?
A: Active

Q: What about the Activity [4] of the same compound?
A: Active

Q: And the Activity [5]?
A: Active

Q: What about the Activity [6] of the same compound?
A: Active

Q: What about the Activity [7] of the same compound?
A: Active

Q: And the Activity [8]?
A: Active

Q: And the Activity [9]?
A: Active

Q: What about the Activity [10] of the same compound?
A: Active

Q: And the Activity [11]?
A: Active

Q: What about the Activity [12] of the same compound?
A: Active

Q: And the Activity [13]?
A: Active

Q: And the Activity [14]?
A: Active

Q: And the Activity [15]?
A: Active

Q: For `C=CC(=O)Nc1ccccc1Oc1nc(Nc2cnn(CCOC)c2)ncc1Cl`, which inhibition [16] is on record?
A: Active
